Measured values reported in ChEMBL document CHEMBL4689842, “EUbOPEN Chemogenomics Library wave 1” (2021).
Values joined by “and” are separate entries in the source; they are usually repeats but may differ in a detail not shown here. Identical values can stand only once.

Columns and labels:
Format in all cases: toxicity, cell-based
U2OS [1] = assay: Incucyte cell viability with U2OS; details: human, 10 µM, compound concentration 10 uM; note: filed as whole numbers so only -1 and 0 and 1 occur
U2OS [2] = assay: Multiplex assay against U2OS; details: human, 1 µM, compound concentration 1 uM
Procedure, shortened: (§1)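 Per cents of healthy-nucleus cells form the tubulin, mitochondrial-mass and membrane-permeability phenotype values. Live cells were stained at seeding with Hoechst33342, BioTracker Green Microtubule Cytoskeleton Dye, MitoTracker Red and Annexin V Alexa Fluor 680. After compound addition they were imaged on a CQ1 microscope at 37°C and 5% CO2, and CellPathfinder machine-learning gating split them into Hoechst high-intensity objects or normal cells, normal cells into healthy, pyknosed or fragmented nuclei, and pyknosed cells into mitotic or apoptotic.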

HEK-293T [3] = assay: Multiplex assay against HEK293T; details: human, 1 µM, compound concentration 1 uM; procedure, shortened: as §1
Fibroblast [4] = assay: Multiplex assay against human fibroblast; details: 1 µM, compound concentration 1 uM; procedure, shortened: as §1
HEK-293T [5] = assay: Incucyte cell viability with HEK293T; details: human, 10 µM, compound concentration 10 uM; note: filed as whole numbers so only -1 and 0 and 1 occur
Fibroblast [6] = assay: Incucyte cell viability with human fibroblast; details: 10 µM, compound concentration 10 uM; note: filed as whole numbers so only -1 and 0 and 1 occur
[7] = 6 h, replicate number 1, timepoint 6 hours
[8] = 12 h, replicate number 1, timepoint 12 hours
[9] = 18 h, replicate number 1, timepoint 18 hours
[10] = 24 h, replicate number 1, timepoint 24 hours

SMILES: FC(F)c1nc2ccccc2n1-c1nc(N2CCOCC2)nc(N2CCOCC2)n1 [ZSTK-474]
- Growth Rate (U2OS [1]; 0 h, replicate number 1, timepoint 0 hours): 1
- Growth Rate (U2OS [1]; [7]): 1
- Growth Rate (U2OS [1]; [8]): 1
- Growth Rate (U2OS [1]; 12 h, replicate number 2, timepoint 12 hours): 0
- Growth Rate (U2OS [1]; [9]): 0
- Growth Rate (U2OS [1]; [10]): 0
- Population Fragmented Nuclei (%) (U2OS [2]; 12 h, replicate 1): 3%
- Population Healthy Nuclei (%) (U2OS [2]; 12 h, replicate 1): 89% and 87%
- Population Hoechst High Intensity Objects (%) (U2OS [2]; 12 h, replicate 1): 4% and 3%
- Population Membrane Permeable-Phenotype (%) (U2OS [2]; 12 h, replicate 1): 18% and 7%
- Population Mitotic Cells (%) (U2OS [2]; 12 h, replicate 1): 56% and 88%
- Population Normal (%) (U2OS [2]; 12 h, replicate 1): 95% and 96%
- Population Pyknosed Nuclei (%) (U2OS [2]; 12 h, replicate 1): 7% and 6%
- Population Tubulin-Different-Phenotype (%) (U2OS [2]; 12 h, replicate 1): 13% and 23%
- Total Cell Count (U2OS [2]; 12 h, replicate 1): 134 and 206
- Population Fragmented Nuclei (%) (U2OS [2]; 12 h, replicate 2): 8% and 5%
- Population Healthy Nuclei (%) (U2OS [2]; 12 h, replicate 2): 85%
- Population Hoechst High Intensity Objects (%) (U2OS [2]; 12 h, replicate 2): 14% and 10%
- Population Membrane Permeable-Phenotype (%) (U2OS [2]; 12 h, replicate 2): 21% and 13%
- Population Mitochondria Different-Phenotype (%) (U2OS [2]; 12 h, replicate 2): 9% and 18%
- Population Mitotic Cells (%) (U2OS [2]; 12 h, replicate 2): 83% and 28%
- Population Normal (%) (U2OS [2]; 12 h, replicate 2): 85% and 89%
- Population Pyknosed Nuclei (%) (U2OS [2]; 12 h, replicate 2): 5%
- Population Tubulin-Different-Phenotype (%) (U2OS [2]; 12 h, replicate 2): 20% and 35%
- Total Cell Count (U2OS [2]; 12 h, replicate 2): 147 and 107
- Population Healthy Nuclei (%) (U2OS [2]; 24 h, replicate 1): 90%
- Population Hoechst High Intensity Objects (%) (U2OS [2]; 24 h, replicate 1): 2%
- Population Mitochondria Different-Phenotype (%) (U2OS [2]; 24 h, replicate 1): 4% and 12%
- Population Normal (%) (U2OS [2]; 24 h, replicate 1): 97%
- Population Pyknosed Nuclei (%) (U2OS [2]; 24 h, replicate 1): 4% and 3%
- Population Tubulin-Different-Phenotype (%) (U2OS [2]; 24 h, replicate 1): 12% and 25%
- Total Cell Count (U2OS [2]; 24 h, replicate 1): 190 and 236
- Population Apoptotic (%) (U2OS [2]; 24 h, replicate 2): 28% and 50%
- Population Fragmented Nuclei (%) (U2OS [2]; 24 h, replicate 2): 4% and 6%
- Population Healthy Nuclei (%) (U2OS [2]; 24 h, replicate 2): 89%
- Population Hoechst High Intensity Objects (%) (U2OS [2]; 24 h, replicate 2): 11% and 4%
- Population Membrane Permeable-Phenotype (%) (U2OS [2]; 24 h, replicate 2): 20% and 11%
- Population Mitochondria Different-Phenotype (%) (U2OS [2]; 24 h, replicate 2): 9% and 20%
- Population Mitotic Cells (%) (U2OS [2]; 24 h, replicate 2): 71% and 50%
- Population Normal (%) (U2OS [2]; 24 h, replicate 2): 88% and 95%
- Population Pyknosed Nuclei (%) (U2OS [2]; 24 h, replicate 2): 5%
- Population Tubulin-Different-Phenotype (%) (U2OS [2]; 24 h, replicate 2): 20% and 36%
- Total Cell Count (U2OS [2]; 24 h, replicate 2): 188 and 114
- Population Apoptotic (%) (HEK-293T [3]; 12 h, replicate 1): 22% and 20%
- Population Fragmented Nuclei (%) (HEK-293T [3]; 12 h, replicate 1): 18% and 14%
- Population Healthy Nuclei (%) (HEK-293T [3]; 12 h, replicate 1): 59% and 50%
- Population Hoechst High Intensity Objects (%) (HEK-293T [3]; 12 h, replicate 1): 16% and 20%
- Population Membrane Permeable-Phenotype (%) (HEK-293T [3]; 12 h, replicate 1): 7% and 5%
- Population Mitochondria Different-Phenotype (%) (HEK-293T [3]; 12 h, replicate 1): 6% and 13%
- Population Mitotic Cells (%) (HEK-293T [3]; 12 h, replicate 1): 77% and 79%
- Population Normal (%) (HEK-293T [3]; 12 h, replicate 1): 83% and 79%
- Population Pyknosed Nuclei (%) (HEK-293T [3]; 12 h, replicate 1): 22% and 35%
- Total Cell Count (HEK-293T [3]; 12 h, replicate 1): 600 and 593
- Population Apoptotic (%) (HEK-293T [3]; 12 h, replicate 2): 18% and 16%
- Population Fragmented Nuclei (%) (HEK-293T [3]; 12 h, replicate 2): 5% and 9%
- Population Healthy Nuclei (%) (HEK-293T [3]; 12 h, replicate 2): 86% and 85%
- Population Membrane Permeable-Phenotype (%) (HEK-293T [3]; 12 h, replicate 2): 4% and 3%
- Population Mitotic Cells (%) (HEK-293T [3]; 12 h, replicate 2): 81% and 83%
- Population Normal (%) (HEK-293T [3]; 12 h, replicate 2): 90% and 97%
- Population Pyknosed Nuclei (%) (HEK-293T [3]; 12 h, replicate 2): 8% and 4%
- Total Cell Count (HEK-293T [3]; 12 h, replicate 2): 1084 and 1487
- Population Apoptotic (%) (HEK-293T [3]; 24 h, replicate 1): 28% and 17%
- Population Fragmented Nuclei (%) (HEK-293T [3]; 24 h, replicate 1): 16% and 15%
- Population Healthy Nuclei (%) (HEK-293T [3]; 24 h, replicate 1): 54% and 72%
- Population Hoechst High Intensity Objects (%) (HEK-293T [3]; 24 h, replicate 1): 19% and 13%
- Population Membrane Permeable-Phenotype (%) (HEK-293T [3]; 24 h, replicate 1): 8%
- Population Mitotic Cells (%) (HEK-293T [3]; 24 h, replicate 1): 71% and 82%
- Population Normal (%) (HEK-293T [3]; 24 h, replicate 1): 80% and 86%
- Population Pyknosed Nuclei (%) (HEK-293T [3]; 24 h, replicate 1): 28% and 11%
- Total Cell Count (HEK-293T [3]; 24 h, replicate 1): 526 and 650
- Population Apoptotic (%) (HEK-293T [3]; 24 h, replicate 2): 12% and 13%
- Population Fragmented Nuclei (%) (HEK-293T [3]; 24 h, replicate 2): 11% and 31%
- Population Healthy Nuclei (%) (HEK-293T [3]; 24 h, replicate 2): 79% and 66%
- Population Hoechst High Intensity Objects (%) (HEK-293T [3]; 24 h, replicate 2): 11% and 4%
- Population Membrane Permeable-Phenotype (%) (HEK-293T [3]; 24 h, replicate 2): 10% and 6%
- Population Mitotic Cells (%) (HEK-293T [3]; 24 h, replicate 2): 87% and 86%
- Population Normal (%) (HEK-293T [3]; 24 h, replicate 2): 88% and 95%
- Total Cell Count (HEK-293T [3]; 24 h, replicate 2): 1133 and 2662
- Population Apoptotic (%) (Fibroblast [4]; 12 h, replicate 1): 75% and 78%
- Population Fragmented Nuclei (%) (Fibroblast [4]; 12 h, replicate 1): 31% and 20%
- Population Healthy Nuclei (%) (Fibroblast [4]; 12 h, replicate 1): 54% and 67%
- Population Hoechst High Intensity Objects (%) (Fibroblast [4]; 12 h, replicate 1): 15% and 11%
- Population Mitochondria Different-Phenotype (%) (Fibroblast [4]; 12 h, replicate 1): 3% and 1%
- Population Mitotic Cells (%) (Fibroblast [4]; 12 h, replicate 1): 25% and 21%
- Population Normal (%) (Fibroblast [4]; 12 h, replicate 1): 84% and 88%
- Population Pyknosed Nuclei (%) (Fibroblast [4]; 12 h, replicate 1): 14% and 11%
- Total Cell Count (Fibroblast [4]; 12 h, replicate 1): 268 and 222
- Population Fragmented Nuclei (%) (Fibroblast [4]; 12 h, replicate 2): 71% and 55%
- Population Healthy Nuclei (%) (Fibroblast [4]; 12 h, replicate 2): 26% and 37%
- Population Hoechst High Intensity Objects (%) (Fibroblast [4]; 12 h, replicate 2): 40% and 37%
- Population Membrane Permeable-Phenotype (%) (Fibroblast [4]; 12 h, replicate 2): 0% and 6%
- Population Mitochondria Different-Phenotype (%) (Fibroblast [4]; 12 h, replicate 2): 14% and 26%
- Population Mitotic Cells (%) (Fibroblast [4]; 12 h, replicate 2): 100% and 66%
- Population Normal (%) (Fibroblast [4]; 12 h, replicate 2): 59% and 62%
- Total Cell Count (Fibroblast [4]; 12 h, replicate 2): 88 and 64
- Population Apoptotic (%) (Fibroblast [4]; 24 h, replicate 1): 63% and 76%
- Population Fragmented Nuclei (%) (Fibroblast [4]; 24 h, replicate 1): 24% and 22%
- Population Healthy Nuclei (%) (Fibroblast [4]; 24 h, replicate 1): 61% and 64%
- Population Hoechst High Intensity Objects (%) (Fibroblast [4]; 24 h, replicate 1): 12%
- Population Membrane Permeable-Phenotype (%) (Fibroblast [4]; 24 h, replicate 1): 3% and 1%
- Population Mitotic Cells (%) (Fibroblast [4]; 24 h, replicate 1): 36% and 24%
- Population Normal (%) (Fibroblast [4]; 24 h, replicate 1): 87%
- Population Pyknosed Nuclei (%) (Fibroblast [4]; 24 h, replicate 1): 14% and 12%
- Population Tubulin-Different-Phenotype (%) (Fibroblast [4]; 24 h, replicate 1): 18% and 0%
- Total Cell Count (Fibroblast [4]; 24 h, replicate 1): 235 and 226
- Population Apoptotic (%) (Fibroblast [4]; 24 h, replicate 2): 0%
- Population Fragmented Nuclei (%) (Fibroblast [4]; 24 h, replicate 2): 72% and 63%
- Population Healthy Nuclei (%) (Fibroblast [4]; 24 h, replicate 2): 23% and 34%
- Population Hoechst High Intensity Objects (%) (Fibroblast [4]; 24 h, replicate 2): 40% and 33%
- Population Membrane Permeable-Phenotype (%) (Fibroblast [4]; 24 h, replicate 2): 8% and 7%
- Population Mitochondria Different-Phenotype (%) (Fibroblast [4]; 24 h, replicate 2): 8% and 23%
- Population Mitotic Cells (%) (Fibroblast [4]; 24 h, replicate 2): 100%
- Population Normal (%) (Fibroblast [4]; 24 h, replicate 2): 60% and 66%
- Population Pyknosed Nuclei (%) (Fibroblast [4]; 24 h, replicate 2): 3% and 2%
- Total Cell Count (Fibroblast [4]; 24 h, replicate 2): 85 and 57
- Growth Rate (HEK-293T [5]; [7]): 0
- Growth Rate (HEK-293T [5]; [8]): 0
- Growth Rate (HEK-293T [5]; [9]): 0
- Growth Rate (HEK-293T [5]; [10]): 0
- Growth Rate (Fibroblast [6]; 0 h, replicate number 2, timepoint 0 hours): 0
- Growth Rate (Fibroblast [6]; [7]): 0
- Growth Rate (Fibroblast [6]; [8]): 0
- Growth Rate (Fibroblast [6]; [9]): 0
- Growth Rate (Fibroblast [6]; [10]): 0
